Laboratory results: paper PMC3040319 (Pharmaceutical Research, 2010)
Read-outs that look alike come from different tables or passages of the source. Marks after values point to notes of the source that are not given here.

Assays:
[1] = tested on: primary mouse hepatocytes; type: in vitro ADME
Oct1+/+ and Oct1-/- mice = test: Toxicity study of CDPCP in Oct1+/+ and Oct1-/- mice; type: in vivo, mouse; conditions: for Kidney histopathological examination (affected/examined animals) / Liver histopathological examination (affected/examined animals): 24 hr after third i.v. dose; for liver-to-body-weight ratio increase compared with saline-treated mice: 120 mg/kg reduced to 90 mg/kg
In short: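 Male Oct1+/+ and Oct1-/- mice (8 weeks, ≥9 per group) were randomised to saline or test compound. Dosing was by tail vein once weekly ×3 (120 mg/kg initially, later 90 mg/kg). Body weight was recorded three times weekly. Mice were fasted ≥16 h and killed under isoflurane 24 h after the last dose. Measures: serum ALT/AST/ALKP and liver weight. Liver and kidney were fixed in 4% paraformaldehyde, paraffin-embedded and H&E stained; affected/examined animals were counted.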

HEK-MOCK cells = test: Cellular accumulation of platinum in HEK-MOCK cells; type: in vitro ADME, human; conditions: 10 μM, 1 h
In short: (§1)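 HEK293 cells stably carrying full-length mouse Oct1 cDNA in pcDNA5/FRT, selected with hygromycin B; the human OCT1 line's construct is not described. Cells grown in DMEM H21 with 10% FBS at 37°C, 5% CO2. Exposed to 10 μM test compound in serum-free medium for 1 h, then washed 3× with ice-cold PBS. Digested in 70% nitric acid at 65°C for ≥2.5 h. Pt measured by ICP-MS, normalised to BCA protein.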

mouse Oct1 = target: T1, mouse Oct1 (Mus musculus, UniProt O08966); test: Cellular accumulation of platinum in HEK-mOct1 cells; type: in vitro ADME; conditions: 10 μM, 1 h
T1 sequence (O08966 1-556): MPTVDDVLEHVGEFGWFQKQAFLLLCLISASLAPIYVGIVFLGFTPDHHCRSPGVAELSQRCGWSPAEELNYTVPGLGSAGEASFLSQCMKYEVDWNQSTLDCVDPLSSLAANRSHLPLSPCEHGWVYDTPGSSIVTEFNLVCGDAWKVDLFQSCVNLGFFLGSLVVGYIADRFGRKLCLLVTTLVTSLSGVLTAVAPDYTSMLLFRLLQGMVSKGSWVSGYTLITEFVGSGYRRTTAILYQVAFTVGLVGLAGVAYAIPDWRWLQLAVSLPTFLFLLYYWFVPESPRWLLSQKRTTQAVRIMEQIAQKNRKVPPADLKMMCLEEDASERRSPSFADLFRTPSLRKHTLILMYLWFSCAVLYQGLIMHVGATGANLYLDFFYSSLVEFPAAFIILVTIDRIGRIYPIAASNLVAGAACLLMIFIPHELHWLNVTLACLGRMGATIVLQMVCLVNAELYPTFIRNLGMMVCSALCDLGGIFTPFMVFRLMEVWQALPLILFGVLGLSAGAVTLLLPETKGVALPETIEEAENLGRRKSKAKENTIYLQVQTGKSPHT
In short: as §1

[2] = Tissue accumulation of platinum in Oct1+/+ and Oct1-/- mice; type: in vivo, mouse; conditions: for Brain Normalized platinum / Heart Normalized platinum / Intestine Normalized platinum / Kidney Normalized platinum / Liver Normalized platinum / Muscle Normalized platinum: divided by plasma concentration
In short: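 Male FVB Oct1+/+ and Oct1-/- mice (8 weeks) were given 8 mg/kg in saline i.v. by tail vein and killed 1 h later. Liver, kidney, heart, lung, brain, intestine, spleen and muscle were snap-frozen. Total Pt was measured by ICP-MS in 10–30 mg tissue and reported as nmol/g tissue; plasma was reported in μM.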

genomic DNA = test: Platinum-DNA adduct formation in primary mouse hepatocytes; type: cell-based
In short: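 Attached wild-type or Oct1-/- mouse hepatocytes were exposed to 10 μM test compound for 1 h at 37°C in serum-free medium, with or without OCT1 inhibitor. Cells were then washed with ice-cold PBS. Genomic DNA was kit-purified. DNA-bound Pt was measured by ICP-MS, and DNA by A260 from the same preparation. Adduct level expressed as pmol Pt/μg DNA.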

[3] = Plasma platinum pharmacokinetics in Oct1+/+ and Oct1-/- mice; type: in vivo, mouse; conditions: single i.v. 8 mg/kg
In short: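 Male FVB Oct1+/+ and Oct1-/- mice (8 weeks) received a single tail-vein dose of 8 mg/kg in saline. Heparinised plasma was taken by heart puncture at 15 and 30 min and at 1, 2, 3, 4, 8, 10, 24 and 48 h. Total Pt in 5 μl plasma and in urine was measured by ICP-MS. Parameters (Vss, CL, renal CL) came from two-compartment analysis.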

[4] = hepatocytes from Oct1 wild-type mice, disopyramide 150 μM
[5] = Oct1+/+ mice, i.v. once weekly for 3 weeks
[6] = Oct1-/- mice, i.v. once weekly for 3 weeks
[7] = OCT1 KO mice, 1 h after IV 8 mg/kg
[8] = OCT1 WT mice, 1 h after IV 8 mg/kg

SMILES: [NH3+][Pt-2]([NH3+])([Cl])[n+]1ccccc1 (stereo not drawn) [CDPCP, cis-diammine(pyridine)chloroplatinum(II)]
- hepatocellular uptake, wild-type as fold of Oct1-/- ([1]; 10 μM, 1 hr): 2.9 fold
- hepatocellular uptake ([1]; hepatocytes from Oct1-/- mice, 10 μM, 1 hr): 87.8 ± 7.61 pmol/mg protein/hr
- hepatocellular uptake ([1]; hepatocytes from Oct1-/- mice, 10 μM, 1 hr, co-incubation with disopyramide 150 μM): 95.8 ± 17.6 pmol/mg protein/hr
- hepatocellular uptake ([1]; hepatocytes from Oct1 wild-type mice, 10 μM, 1 hr): 251 ± 94.6 pmol/mg protein/hr
- hepatocellular uptake ([1]; hepatocytes from Oct1 wild-type mice, 10 μM, 1 hr, co-incubation with disopyramide 150 μM): 55.9 ± 1.41 pmol/mg protein/hr
- fold decrease in platinum uptake by disopyramide [1, 4]: 4.5 fold
- Kidney histopathological examination (affected/examined animals) (Oct1+/+ and Oct1-/- mice; OCT1+/+ mice): Normal (4/4)
- Liver histopathological examination (affected/examined animals) (Oct1+/+ and Oct1-/- mice; OCT1+/+ mice): Severe swollen hepatocytes (3/4); Mild swollen hepatocytes(1/4)
- Kidney histopathological examination (affected/examined animals) (Oct1+/+ and Oct1-/- mice; OCT1-/- mice): Kidney tube protein contents (3/4); kidney hyaline necrosis (1/4)
- Liver histopathological examination (affected/examined animals) (Oct1+/+ and Oct1-/- mice; OCT1-/- mice): Mild swollen hepatocytes(1/4)
- serum BUN levels vs saline (Oct1+/+ and Oct1-/- mice; Oct1+/+ mice): significantly reduced
- actual liver weight (Oct1+/+ and Oct1-/- mice; [5]): 1.23 g
- liver-to-body-weight ratio increase compared with saline-treated mice (Oct1+/+ and Oct1-/- mice; [5]): 28.8%
- serum glucose levels (Oct1+/+ and Oct1-/- mice; Oct1+/+ mice, vs saline): significant increase
- total serum protein levels (Oct1+/+ and Oct1-/- mice; Oct1+/+ mice, vs saline): significant decrease
- serum BUN vs saline (Oct1+/+ and Oct1-/- mice; Oct1-/- mice): not affected
- actual liver weight (Oct1+/+ and Oct1-/- mice; [6]): 1.02 g
- liver-to-body-weight ratio increase compared with saline-treated mice (Oct1+/+ and Oct1-/- mice; [6]): 14.7%
- serum creatinine levels vs saline (Oct1+/+ and Oct1-/- mice; both Oct1+/+ and Oct1-/- mice): not significantly different
- dose resulting in significant changes in body weight, liver-to-body-weight ratio, liver function and hematology (Oct1+/+ and Oct1-/- mice; dose-range finding toxicity study): ≥ 90 mg/kg
- histological examination of intestine (Oct1+/+ and Oct1-/- mice; either Oct1+/+ or Oct1-/- mice): no signs of intestinal toxicity
- activities of ALT, AST and ALKP (Oct1+/+ and Oct1-/- mice; either Oct1+/+ or Oct1-/- mice, i.v. once weekly for 3 weeks): not affected
- body weight loss in Oct1-/- mice compared with Oct1+/+ mice (Oct1+/+ and Oct1-/- mice; i.v. once weekly for 3 weeks): much greater
- ALT (Oct1+/+ and Oct1-/- mice; wild-type mice, 120 mg/kg, dose-finding studies (data not shown)): significant increases
- uptake of platinum (HEK-MOCK cells): 27.4 ± 7.43 pmol/mg protein/hr
- uptake of platinum (mouse Oct1; HEK-mOct1 cells): 1470 ± 66.6 pmol/mg protein/hr
- uptake of platinum, fold greater than in HEK-MOCK cells (mouse Oct1; HEK-mOct1 vs HEK-MOCK): 53 fold
- total platinum in plasma, fold higher in Oct1-/- than wild-type mice ([2]; 1 h after 8 mg/kg): 1.3 fold
- Brain Absolute platinum, OCT1 WT/KO ratio ([2]; 1 h after IV 8 mg/kg): 0.9
- Brain Normalized platinum, OCT1 WT/KO ratio ([2]; 1 h after IV 8 mg/kg): 1.2
- Heart Absolute platinum, OCT1 WT/KO ratio ([2]; 1 h after IV 8 mg/kg): 0.6**
- Heart Normalized platinum, OCT1 WT/KO ratio ([2]; 1 h after IV 8 mg/kg): 0.8*
- Intestine Absolute platinum, OCT1 WT/KO ratio ([2]; 1 h after IV 8 mg/kg): 2.8*
- Kidney Absolute platinum, OCT1 WT/KO ratio ([2]; 1 h after IV 8 mg/kg): 0.7*
- Kidney Normalized platinum, OCT1 WT/KO ratio ([2]; 1 h after IV 8 mg/kg): 1.0
- Liver Absolute platinum, OCT1 WT/KO ratio ([2]; 1 h after IV 8 mg/kg): 2.1**
- Muscle Absolute platinum, OCT1 WT/KO ratio ([2]; 1 h after IV 8 mg/kg): 0.8*
- Muscle Normalized platinum, OCT1 WT/KO ratio ([2]; 1 h after IV 8 mg/kg): 1.0
- Plasma platinum, OCT1 WT/KO ratio ([2]; 1 h after IV 8 mg/kg): 0.8**
- Brain Absolute platinum [2, 7]: 0.487 ± 0.128 pmol/g tissue
- Heart Absolute platinum [2, 7]: 15.4 ± 1.83 pmol/g tissue
- Intestine Absolute platinum [2, 7]: 32.3 ± 14.2 pmol/g tissue
- Kidney Absolute platinum [2, 7]: 44.3 ± 11.5 pmol/g tissue
- Liver Absolute platinum [2, 7]: 38.2 ± 8.51 pmol/g tissue
- Muscle Absolute platinum [2, 7]: 2.08 ± 0.292 pmol/g tissue
- Plasma platinum [2, 7]: 17.2 ± 2.11 µM
- Brain Normalized platinum [2, 7]: 0.0282 ± 0.00518 ml/g tissue
- Heart Normalized platinum [2, 7]: 0.898 ± 0.0813 ml/g tissue
- Intestine Normalized platinum [2, 7]: 1.84 ± 0.571 ml/g tissue
- Kidney Normalized platinum [2, 7]: 2.47 ± 0.552 ml/g tissue
- Liver Normalized platinum [2, 7]: 2.23 ± 0.440 ml/g tissue
- Muscle Normalized platinum [2, 7]: 0.122 ± 0.0201 ml/g tissue
- Brain Absolute platinum [2, 8]: 0.436 ± 0.116 pmol/g tissue
- Heart Absolute platinum [2, 8]: 9.77 ± 1.20 pmol/g tissue
- Intestine Absolute platinum [2, 8]: 90.9 ± 28.0 pmol/g tissue
- Kidney Absolute platinum [2, 8]: 32.1 ± 2.93 pmol/g tissue
- Liver Absolute platinum [2, 8]: 81.8 ± 9.31 pmol/g tissue
- Muscle Absolute platinum [2, 8]: 1.62 ± 0.144 pmol/g tissue
- Plasma platinum [2, 8]: 13.5 ± 1.72 µM
- Brain Normalized platinum [2, 8]: 0.0328 ± 0.0114 ml/g tissue
- Heart Normalized platinum [2, 8]: 0.725 ± 0.0747 ml/g tissue
- Intestine Normalized platinum [2, 8]: 7.13 ± 2.47 ml/g tissue
- Kidney Normalized platinum [2, 8]: 2.40 ± 0.374 ml/g tissue
- Liver Normalized platinum [2, 8]: 6.09 ± 0.792 ml/g tissue
- Muscle Normalized platinum [2, 8]: 0.121 ± 0.0118 ml/g tissue
- platinum-DNA adduct level, fold greater in wild-type than Oct1-/- (genomic DNA; 10 μM, 1 h): 2.4 fold
- platinum-DNA adduct level (genomic DNA; hepatocytes from Oct1-/- mice, 10 μM, 1 h): 0.0351 ± 0.00344 pmol/μg DNA
- platinum-DNA adduct level (genomic DNA; hepatocytes from Oct1-/- mice, 10 μM, 1 h, disopyramide 150 μM): 0.0338 ± 0.00798 pmol/μg DNA
- platinum-DNA adduct level (genomic DNA; hepatocytes from Oct1 wild-type mice, 10 μM, 1 h): 0.0857 ± 0.0232 pmol/μg DNA
- platinum-DNA adduct level (genomic DNA; hepatocytes from Oct1 wild-type mice, 10 μM, 1 h, disopyramide 150 μM): 0.0233 ± 0.00847 pmol/μg DNA
- fold decrease in platinum-DNA adduct formation by disopyramide (genomic DNA; [4]): 3.7 fold
- contribution of renal clearance to total clearance of platinum from plasma ([3]; both Oct1+/+ and Oct1-/- mice): about 50%
- volume of distribution, Oct1 wild-type as fold of Oct1-/- [3]: 1.77 fold
